Measurements reported in PMC4589248 (Biochemical and biophysical research communications, 2015).

Experiments:
[1] = tested on: C2C12 cells; assay: C1-BODIPY-C12 fatty acid uptake inhibition in C2C12 myocytes; format: cell-based; details: Mus musculus, C2C12, read-out: IC50, inhibition of C1-BODIPY-C12 uptake
In short: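 C2C12 mouse myoblasts grown in DMEM with 10 % FBS and 2 mM L-glutamine at 37 °C, 5 % CO2. Differentiated for 96 h at 8x10^4 cells/well in DMEM with 10 % horse serum. Uptake of fluorescent C1-BODIPY-C12 read as cell-associated fluorescence at ex/em 485/528 nm across a range of test compound concentrations. IC50 from non-linear dose-response regression; 3 experiments in triplicate, mean ± SE.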

[2] = tested on: INS-1E cells; assay: C1-BODIPY-C12 fatty acid uptake inhibition in INS-1E pancreatic β-cells; format: cell-based; details: read-out: IC50, inhibition of C1-BODIPY-C12 uptake
In short: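 INS-1E cells kept in RPMI 1640 with 5 % FBS, 1 mM pyruvate, 50 μM 2-mercaptoethanol and 10 mM HEPES at 37 °C, 5 % CO2. Seeded at 2x10^5 cells/well on collagen and used after 96 h. C1-BODIPY-C12 uptake read as cell-associated fluorescence at 485/528 nm against test compound concentration. IC50 by non-linear dose-response fit; 3 experiments in triplicate, mean ± SE.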

[3] = tested on: human adipocytes; assay: C1-BODIPY-C12 fatty acid uptake inhibition in primary human adipocytes; format: cell-based; details: read-out: IC50, inhibition of C1-BODIPY-C12 uptake
In short: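 Primary human preadipocytes seeded at 1.5x10^4 cells/well in alpha-MEM with 10 % FBS. Differentiated for 6 days with 540 μM IBMX plus 1 μM rosiglitazone, then kept without them until lipid droplets appeared. C1-BODIPY-C12 uptake read as cell-associated fluorescence at 485/528 nm across test compound concentrations. IC50 by non-linear dose-response fit; 3 experiments in triplicate.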

[4] = tested on: cell lines that are models for intestines, liver, muscle and pancreas; assay: Fatty acid uptake inhibition, summary over cell lines; format: cell-based; details: read-out: IC50, inhibition of fatty acid uptake
[5] = tested on: HepG2 cells; assay: C1-BODIPY-C12 uptake in HepG2 cells; format: cell-based
In short: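 Inhibition kinetics in HepG2 cells using 7 test compound concentrations (1.25–15 μM) and 4 C1-BODIPY-C12 concentrations (2.5–10 μM). The plate reader's injectors dispensed compound, then added substrate at timed intervals. Initial uptake rates measured over 90 s by fluorescence. Best-fit inhibition model chosen by enzyme-kinetics analysis; points are mean with SD.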

[6] = tested on: HepG2 cells; assay: Uptake of BODIPY FL-C16 and BODIPY FL-C5 in HepG2 cells; format: cell-based
[7] = tested on: Caco-2 cells; assay: Uptake of BODIPY FL-C16 and BODIPY FL-C5 in Caco-2 cells; format: cell-based, human
[8] = tested on: HepG2 cells; assay: Palmitate-induced lipid accumulation; format: cell-based; details: 50 μM compound, each concentration of PA (0-500 μM), 24 hrs
[9] = tested on: primary mouse hepatocytes; assay: Palmitate-induced lipid accumulation; format: cell-based, mice; details: 50 μM compound, each concentration of PA (0-500 μM)
In short: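 Hepatocytes isolated from 10–12-week 129S1/SvImJ mice and plated on collagen at 1.5x10^4 cells/well in DMEM with FBS, glucagon, hydrocortisone, EGF and insulin. Treated after 4–5 h of attachment with BSA-conjugated palmitate (0–500 μM, 2.5:1) with or without test compound (0–50 μM). Lipid measured by 30 μM Nile Red, 30 min at 37 °C, 485/590 nm. AFU per 10^6 cells; 3 experiments in triplicate.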

[10] = tested on: INS-1E cells; assay: Palmitate-induced lipid accumulation; format: cell-based; details: 50 μM compound, each concentration of PA (0-500 μM), 24 hrs
In short: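 INS-1E cells, 96 h after plating, treated for 24 h with BSA-conjugated palmitate (0–500 μM, 2.5:1 PA:BSA) with or without test compound (0–50 μM). Stained with 30 μM Nile Red for 30 min at 37 °C and read at ex/em 485/590 nm. Results as AFU per 10^6 cells; 3 experiments in triplicate.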

[11] = tested on: HepG2 cells; assay: Nuclear integrity; format: cell-based; details: PA 0-500 μM, Grassofermata 0-50 μM
[12] = tested on: primary mouse hepatocytes; assay: Nuclear integrity; format: cell-based, mice; details: primary murine hepatocytes; PA 0-500 μM, Grassofermata 0-50 μM
[13] = tested on: INS-1E cells; assay: Nuclear integrity; format: cell-based; details: PA 0-500 μM, Grassofermata 0-50 μM
[14] = tested on: C57BL/6 male mice; assay: Inhibition of 13C-oleate absorption in mice; format: in vivo; details: single oral dose 300 mg/kg, 6 hrs post-label administration
In short: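 Male C57BL/6 mice, 12 per group, fasted 12 h and given tyloxapol 500 mg/kg i.p. Gavaged with test compound 300 mg/kg in flaxseed oil or with oil alone. After 1 h, received flaxseed oil containing 500 mg/kg 13C-oleate. Plasma collected at 0.5, 2 and 6 h, Folch-extracted with nonadecanoic acid as internal standard. GC-MS in SIM mode, m/z 296 (12C) and 314 (13C oleate methyl ester). Mean ± SE of 10–12 mice.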

[15] = Grassofermata level in mouse plasma; format: in vivo, mice; details: male, C57BL/6, mouse, oral, 300 mg/kg
In short: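 Male C57BL/6 mice, 10 weeks old, in groups of 12, fasted 12 h and given tyloxapol 500 mg/kg i.p. They then received test compound 300 mg/kg in flaxseed oil by gavage, followed 1 h later by a 13C-oleate bolus. Plasma (EDTA) taken 0.5, 2 and 6 h after oleate. Plasma mixed with acetonitrile containing an analogue internal standard, acidified with TFA and centrifuged. Analysed by LC-MS/MS (C18, 457.1→411.1) against a 0.09–3.3 ng/μl standard curve.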

[16] = tested on: Caco-2 cells; details: 100 μM; cited from earlier work
[17] = tested on: HsFATP2; details: 80 μM; yeast expressing HsFATP2; cited from earlier work

## O=c1cc(-c2ccc([N+](=O)[O-])cc2)[nH]c2c(-c3ccc(Cl)cc3)c(Cc3ccccc3)nn12 [Grassofermata, 2-benzyl-3-(4-chlorophenyl)-5-(4-nitrophenyl)pyrazolo[1,5-a]pyrimidin-7(4H)-one]
[1]
  IC50: 10.6 µM
[2]
  IC50: 8.3 µM
[3]
  IC50: 58.2 µM
[4]
  IC50: 8 to 11 µM
[5]; HepG2, Grassofermata 1.25-15 μM, C1-BODIPY-C12 2.5-10 μM
  mechanism of inhibition of C1-BODIPY-C12 uptake: non-competitive mechanism of inhibition
[6]; HepG2, medium chain FA analog
  effect on transport of BODIPY FL-C5: did not affect
[6]; Homo sapiens, HepG2, read-out: IC50, inhibition of BODIPY FL-C16 uptake
  IC50: 17.3 ± 2.5 µM
[7]; Caco-2, medium chain FA analog
  effect on transport of BODIPY FL-C5: did not affect
[7]; Homo sapiens, Caco-2, read-out: IC50, inhibition of BODIPY FL-C16 uptake
  IC50: 13.5 ± 1.1 µM
[8]
  accumulation of lipid (Nile Red): significantly reduced
[9]
  accumulation of lipid (Nile Red): significantly reduced
[10]
  accumulation of lipid (Nile Red): significantly reduced
[11]
  DAPI staining (nuclear integrity): reduced DAPI staining of cells in a dose dependent manner
[12]
  DAPI staining (nuclear integrity): reduced DAPI staining of cells in a dose dependent manner
[13]
  DAPI staining (nuclear integrity): reduced DAPI staining of cells in a dose dependent manner
[14]
  reduction of the levels of labeled oleate in plasma: 37%
[15]
  concentration at 0.5 h: 2100 ± 600 ng/mL
  concentration at 2 h: 3400 ± 700 ng/mL
  concentration at 6 h: 2900 ± 700 ng/mL

## CCCCCCCCCCC[C@@H](C[C@@H]1OC(=O)[C@H]1CCCCCC)OC(=O)[C@H](CC(C)C)NC=O [Orlistat, reference compound]
[5]; standard FA transport assay, cell line not stated for Orlistat
  effect on C1-BODIPY-C12 uptake: no effect

## CN(C)CCCN1c2ccccc2Sc2ccc(Cl)cc21 [chlorpromazine]
[16]
  inhibition of FA uptake: 30–50%
[17]
  inhibition of C1-BODIPY-C12 uptake: intermediate levels of inhibition

## CN1CCN(C2=Nc3cc(Cl)ccc3Nc3ccccc32)CC1 [clozapine, Clozapine]
[16]
  inhibition of FA uptake: 30–50%
[17]
  inhibition of C1-BODIPY-C12 uptake: intermediate levels of inhibition
